For series [1], the system named is Liver microsome. Briefly: Prodrug conversion in rat liver microsomes assessed as half life. Background: Liver microsomes are vesicles of endoplasmic reticulum, rich in cytochrome P450 enzymes.
Series [2] deals with Liver microsome. Briefly: Prodrug conversion in human liver microsomes assessed as half life.
A short description of series [3]: Prodrug conversion in simulated intestinal fluid assessed as half life. The series is classed as ADME. Conditions: simulated gi fluid. The method, boiled down:
(§1)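 Incubations used 2 µM compound at 37 °C in either SGF (0.2% NaCl/HCl, pH 1.2, pepsin 3.2 mg/mL) or SIF (KH2PO4/NaOH, pH 7.5, pancreatin 10 mg/mL). Samples were quenched 1:2 with acetonitrile/methanol 1:1 and analysed by HPLC. t1/2 = 0.693/first-order disappearance rate.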

The next series deals with Intestine. The series is described as follows: Prodrug conversion in rat intestinal microsomes assessed as half life.
Series [4] can be described thus: Prodrug conversion in human intestinal microsomes assessed as half life.
The test system of series [5] is Plasma. The series is described as follows: Prodrug conversion in rat plasma assessed as half life. The series is classed as ADME, cell-free. The essentials: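 Rat plasma (from centrifuged whole blood) was incubated with 2 µM compound at 37 °C. Samples were quenched 1:3 with acetonitrile/methanol 1:1, centrifuged and analysed by HPLC-PDA. Half-life was taken as 0.693/first-order rate of loss of the starting compound.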

Series [6] in a line: Prodrug conversion in simulated gastric fluid assessed as half life. The series is classed as ADME. Conditions: simulated gi fluid. The method, boiled down:
as §1

Series [7] concerns Plasma. Briefly: Prodrug conversion in human plasma assessed as half life.
Series [8] can be described thus: Prodrug solubility in capmul. In kind it is ADME.
Series [9] in a line: Prodrug solubility in Labrasol. The series is classed as ADME.
Series [10] in a line: Prodrug solubility in PEG400. In kind it is ADME.
The nature of series [11]: Prodrug solubility in solutol. In kind it is ADME.
Series [12] in a line: AUC in rat plasma at 10 mg/kg, po using 10.6% PEG400, 5.4% Cremophor EL, 2.6% Labrasol, 1.4% Capmul MCM in water (80%) vehicle. In kind it is ADME, organism-based. Further details: dose 10 mg/kg, route oral. The following applies: plasma. The essentials:
(§2)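 Fasted rats were given a single 10 mg/kg oral dose, with n = 3 per dose and route. Plasma was extracted by solid-phase extraction. Analysis used HPLC with diode-array UV (200–400 nm, peak height at best S/N) or LC/MS. Calibration standards were made in blank plasma, with LOQ 7–14 ng/mL. Parameters came from noncompartmental analysis.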

The test system of series [13] is Rattus norvegicus. Briefly: Cmax in rat plasma assessed as (E)-3-(4-(1-(2-(5-chloropyrimidin-2-yl)-3-cyclopentyl-1-methyl-1H-indole-6-carboxamido)cyclobutanecarboxamido)-2-ethoxyphenyl)acrylic acid at 10 mg/kg, po using 10.6% PEG400, 5.4% Cremophor EL, 2.6% Labrasol, 1.4% Capmul MCM in water (80%) vehicle. The series is classed as ADME, organism-based. Details: dose 10 mg/kg, route oral. Conditions: in vivo. The essentials:
as §2

Series [14] deals with Rattus norvegicus. The series is described as follows: AUC in rat plasma assessed as (E)-3-(4-(1-(2-(5-chloropyrimidin-2-yl)-3-cyclopentyl-1-methyl-1H-indole-6-carboxamido)cyclobutanecarboxamido)-2-ethoxyphenyl)acrylic acid at 10 mg/kg, po using 10.6% PEG400, 5.4% Cremophor EL, 2.6% Labrasol, 1.4% Capmul MCM in water (80%) vehicle. Details: dose 10 mg/kg, route oral. The following applies: in vivo. The series is classed as ADME, organism-based. The essentials:
as §2

A short description of series [15]: Cmax in rat plasma at 10 mg/kg, po using 10.6% PEG400, 5.4% Cremophor EL, 2.6% Labrasol, 1.4% Capmul MCM in water (80%) vehicle. The series is classed as ADME, organism-based. Details: dose 10 mg/kg, route oral. The following applies: plasma. The method, boiled down: as §2

The structures appear in SMILES notation.

The text below walks through data of ChEMBL document CHEMBL3352534, “A prodrug strategy for the oral delivery of a poorly soluble HCV NS5B thumb pocket 1 polymerase inhibitor using self-emulsifying drug delivery systems (SEDDS)” (Bioorg Med Chem Lett, 2015).

In the case of `CCOc1cc(NC(=O)C2(NC(=O)c3ccc4c(C5CCCC5)c(-c5ncc(Cl)cn5)n(C)c4c3)CCC2)ccc1/C=C/C(=O)OCC(=O)OC`, the t1/2 came to 2.08 h in the series with Liver microsome [1] and 2.1 h with Liver microsome [2].

On to `CCOc1cc(NC(=O)C2(NC(=O)c3ccc4c(C5CCCC5)c(-c5ncc(Cl)cn5)n(C)c4c3)CCC2)ccc1/C=C/C(=O)N(C)CCO`, for which the results for the t1/2 in the series on Liver microsome [1] and in the series with Liver microsome [2] were 2.25 h and 1.3 h, respectively.

As for `CCOc1cc(NC(=O)C2(NC(=O)c3ccc4c(C5CCCC5)c(-c5ncc(Cl)cn5)n(C)c4c3)CCC2)ccc1/C=C/C(=O)OCC(=O)OCc1ccc(Cl)cc1`, the t1/2 turned out to be 11.4 h with Liver microsome [1] and 5.62 h in the series with Liver microsome [2].

For `CCCCOC(=O)COC(=O)/C=C/c1ccc(NC(=O)C2(NC(=O)c3ccc4c(C5CCCC5)c(-c5ncc(Cl)cn5)n(C)c4c3)CCC2)cc1OCC`, the t1/2 was found to be 15.8 h with Liver microsome [1] and 5.98 h in the series with Liver microsome [2].

`CCOc1cc(NC(=O)C2(NC(=O)c3ccc4c(C5CCCC5)c(-c5ncc(Cl)cn5)n(C)c4c3)CCC2)ccc1/C=C/C(=O)OCC(Cl)(Cl)Cl`: the t1/2 in series [3] is above 5 h; in the series on Liver microsome [1] it was 0.233 h; in the series with Intestine it was above 5 h; in [4] it was above 5 h; in the series with Plasma [5], 1.3 h; with Liver microsome [2], above 5 h. Besides, the t1/2 in [6] is 1.75 h; with Plasma [7], above 5 h.

As for `CCOc1cc(NC(=O)C2(NC(=O)c3ccc4c(C5CCCC5)c(-c5ncc(Cl)cn5)n(C)c4c3)CCC2)ccc1/C=C/C(=O)N[C@@H](CCC(=O)O)C(N)=O`, the figures for the t1/2 in [3] and in series [6] were 4.23 h and 0.533 h, respectively.

For orientation: solubility means how much of the substance goes into solution per volume. On to `CCOc1cc(NC(=O)C2(NC(=O)c3ccc4c(C5CCCC5)c(-c5ncc(Cl)cn5)n(C)c4c3)CCC2)ccc1/C=C/C(=O)OCC(=O)N(C)C(C)C`, for which the solubility in series [8] was below 200 mg/mL; in series [9], below 200 mg/mL; in series [10], above 200 mg/mL; in series [11], below 200 mg/mL. The t1/2 with Liver microsome [1] is 0.267 h; in the series on Liver microsome [2], 0.65 h.

For the compound `CCOc1cc(NC(=O)C2(NC(=O)c3ccc4c(C5CCCC5)c(-c5ncc(Cl)cn5)n(C)c4c3)CCC2)ccc1/C=C/C(=O)NCCO`, the t1/2 in the series with Liver microsome [1] is 1.48 h; in the series with Liver microsome [2], 1.63 h.

With `CCOc1cc(NC(=O)C2(NC(=O)c3ccc4c(C5CCCC5)c(-c5ncc(Cl)cn5)n(C)c4c3)CCC2)ccc1/C=C/C(=O)OC(=O)C[C@H](O)C(=O)O`, the t1/2 with Liver microsome [1] was 7.92 h; in the series with Liver microsome [2] it was 5.57 h.

On to `CCOc1cc(NC(=O)C2(NC(=O)c3ccc4c(C5CCCC5)c(-c5ncc(Cl)cn5)n(C)c4c3)CCC2)ccc1/C=C/C(=O)N[C@@H](CC(=O)O)C(N)=O`, for which the t1/2 in [3] is 0.067 h; in series [6], above 5 h.

As to `CCOc1cc(NC(=O)C2(NC(=O)c3ccc4c(C5CCCC5)c(-c5ncc(Cl)cn5)n(C)c4c3)CCC2)ccc1/C=C/C(=O)OCCC(C)C`, the t1/2 in series [3] is above 5 h; in the series with Liver microsome [1], 1.42 h; in the series with Intestine, above 5 h; in [4] it was above 5 h; with Plasma [5], 18.02 h; in the series with Liver microsome [2], above 5 h. The t1/2 in series [6] is 1.43 h; with Plasma [7], 6.18 h.

For the compound `CCOC(=O)/C=C/c1ccc(NC(=O)C2(NC(=O)c3ccc4c(C5CCCC5)c(-c5ncc(Cl)cn5)n(C)c4c3)CCC2)cc1OCC`, the t1/2 in series [3] was above 5 h; in the series with Liver microsome [1] it was 3.07 h; in the series with Intestine it was above 5 h; in [4], above 5 h; in the series on Plasma [5] it was 8.18 h; with Liver microsome [2], above 5 h. Also, the values for the t1/2 (in series [6]; in the series with Plasma [7]) were 0.333 h and above 5 h, respectively.

As for `CCOc1cc(NC(=O)C2(NC(=O)c3ccc4c(C5CCCC5)c(-c5ncc(Cl)cn5)n(C)c4c3)CCC2)ccc1/C=C/C(=O)OCC(=O)OCc1ccccc1`, the t1/2 in series [3] was 1.63 h; in the series with Liver microsome [1], 2.2 h; in the series on Intestine it was above 5 h; in series [4], above 5 h; with Plasma [5], 6.6 h; with Liver microsome [2], 26.15 h. The t1/2 in series [6] is 3.03 h; in the series on Plasma [7], above 5 h.

In general, AUC refers to the area under the concentration-time curve, a measure of exposure. Usually Cmax stands for the highest concentration seen after dosing. For `CCOc1cc(NC(=O)C2(NC(=O)c3ccc4c(C5CCCC5)c(-c5ncc(Cl)cn5)n(C)c4c3)CCC2)ccc1/C=C/C(=O)OCCNN1CCCC1`, the solubility in series [8], in [9] and in series [11] was below 100 mg/mL throughout. Moreover, the t1/2 came to 0.783 h in the series on Liver microsome [1] and 0.683 h with Liver microsome [2]. The results for the AUC (in series [12]; with Rattus norvegicus [14]) were 0.06 µM·h and 25.6 µM·h, respectively. For the same compound, the Cmax stood at 6100 nM in the series with Rattus norvegicus [13] and 40 nM in series [15].

Turning to `CCOc1cc(NC(=O)C2(NC(=O)c3ccc4c(C5CCCC5)c(-c5ncc(Cl)cn5)n(C)c4c3)CCC2)ccc1/C=C/C(=O)OCCOCCOC`, the values for the solubility in series [8], in series [9] and in series [11] were below 60 mg/mL, below 30 mg/mL and below 100 mg/mL, respectively. In addition, the t1/2 with Liver microsome [1] stood at 1.07 h; with Liver microsome [2] it was 0.85 h. The AUC in series [12] worked out at 0.1 µM·h; with Rattus norvegicus [14], 23.1 µM·h. Besides, the highest concentration (Cmax) with Rattus norvegicus [13] came to 4600 nM; in series [15], 30 nM.

`CCOc1cc(NC(=O)C2(NC(=O)c3ccc4c(C5CCCC5)c(-c5ncc(Cl)cn5)n(C)c4c3)CCC2)ccc1/C=C/C(=O)OCOC(=O)C(C)(C)C`: the t1/2 is 5.6 h with Liver microsome [1], 4.12 h with Liver microsome [2] and below 0.033 h in series [6]. Further, the exposure (AUC) in series [12] was determined as 0.3 µM·h; in the series with Rattus norvegicus [14], 19.6 µM·h. Also, the peak concentration (Cmax) with Rattus norvegicus [13] came out at 1700 nM; in [15] it was 40 nM.

With `CCOc1cc(NC(=O)C2(NC(=O)c3ccc4c(C5CCCC5)c(-c5ncc(Cl)cn5)n(C)c4c3)CCC2)ccc1/C=C/C(=O)OCC(=O)O`, the t1/2 in the series on Liver microsome [1] amounted to 1.17 h; with Liver microsome [2], 3.1 h.

With `CCOc1cc(NC(=O)C2(NC(=O)c3ccc4c(C5CCCC5)c(-c5ncc(Cl)cn5)n(C)c4c3)CCC2)ccc1/C=C/C(=O)OCc1ccccc1`, the t1/2 in series [3] was above 5 h; in the series with Liver microsome [1] it was 2.17 h; with Intestine, above 5 h; in [4] it was above 5 h; with Plasma [5] it was 2.23 h; with Liver microsome [2] it was above 5 h. In addition, the t1/2 was 1.83 h in series [6] and above 5 h with Plasma [7].

Regarding `CCOc1cc(NC(=O)C2(NC(=O)c3ccc4c(C5CCCC5)c(-c5ncc(Cl)cn5)n(C)c4c3)CCC2)ccc1/C=C/C(=O)OCCOc1ccccc1`, the t1/2 is 16.5 h in the series on Liver microsome [1] and above 5 h in the series with Liver microsome [2].

Turning to `CCCOC(=O)/C=C/c1ccc(NC(=O)C2(NC(=O)c3ccc4c(C5CCCC5)c(-c5ncc(Cl)cn5)n(C)c4c3)CCC2)cc1OCC`, the t1/2 in series [3] is above 5 h; in the series on Liver microsome [1], 0.35 h; with Intestine, above 5 h; in series [4], above 5 h; in the series on Plasma [5] it was 15.2 h; in the series on Liver microsome [2], above 5 h. Moreover, the t1/2 in [6] is 2.23 h; in the series on Plasma [7] it was above 5 h.

For the compound `CCOc1cc(NC(=O)C2(NC(=O)c3ccc4c(C5CCCC5)c(-c5ncc(Cl)cn5)n(C)c4c3)CCC2)ccc1/C=C/C(=O)OCC[N+](C)(C)C.[Br-]`, the t1/2 in the series on Liver microsome [1] was 1.73 h; with Liver microsome [2] it was above 5 h; in series [6], 0.417 h.

In the case of `CCOc1cc(NC(=O)C2(NC(=O)c3ccc4c(C5CCCC5)c(-c5ncc(Cl)cn5)n(C)c4c3)CCC2)ccc1/C=C/C(=O)N[C@@H](CCCNC(=N)N)C(N)=O`, in [6], the t1/2 is 0.467 h.

As to `CCOC(=O)COC(=O)/C=C/c1ccc(NC(=O)C2(NC(=O)c3ccc4c(C5CCCC5)c(-c5ncc(Cl)cn5)n(C)c4c3)CCC2)cc1OCC`, the t1/2 was 2.45 h in the series on Liver microsome [1] and 1.6 h in the series on Liver microsome [2].

As to `CCCCCCOC(=O)/C=C/c1ccc(NC(=O)C2(NC(=O)c3ccc4c(C5CCCC5)c(-c5ncc(Cl)cn5)n(C)c4c3)CCC2)cc1OCC`, the t1/2 with Liver microsome [1] is 12.7 h; in the series with Liver microsome [2], 17.88 h; in series [6] it was 0.883 h. Also, the AUC in series [12] came out at 2.2 µM·h; in the series on Rattus norvegicus [14], 3.2 µM·h. The Cmax is 200 nM in the series with Rattus norvegicus [13] and 400 nM in series [15].
